High-throughput results deposited in PubChem by Sanford-Burnham Center for Chemical Genomics.
mIAP inh: mouse IAP inhibition; purified mouse IAP, CDP-Star luminescence, 30 min; inhibition, % at 10 µM; 330,000 compounds, 0.2% hits;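 active = inhibition of at least 40% at 10 µM in the primary screen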
bIAP act: intestinal alkaline phosphatase (bovine) activation; 200,000 compounds, 0.17% hits; AID 1016; activation factor at 20 µM; purified bovine IAP, CDP-star luminescence, 30 min; active compounds read high; fold of DMSO-control signal, blank-subtracted;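 active = activation factor of 2 or more at 20 µM, a signal rise over negative controls twice the positive control's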
bIAP inhibitor: blocks bovine intestinal alkaline phosphatase activity | purified bovine IAP, CDP-star luminescence, 30 min | inhibition, % at 20 µM | 190,000 tested, under 10 active;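 active = over 50% inhibition of intestinal alkaline phosphatase at 20 µM in the single-dose screen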
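Assay system: bovine IAP enzyme; medium: DEA buffer 100 mM, pH 9.8, with MgCl2 1.0 mM, ZnCl2 0.02 mM; doses: 20 µM single dose; incubation: enzyme reaction for 30 min at room temperature; detection: CDP-star luminescence signal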
hIAP inh: blocks human intestinal alkaline phosphatase. P09923. purified IAP, CDP-Star luminescence, 30 min. inhibition, % at 10 µM. 330,000 compounds, 0.12% hits. AID 2544;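 active = inhibition reaching a set limit with compound at 10 µM in the primary screen, cut at about 35% in these data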
Target sequence (P09923 whole entry, looked up): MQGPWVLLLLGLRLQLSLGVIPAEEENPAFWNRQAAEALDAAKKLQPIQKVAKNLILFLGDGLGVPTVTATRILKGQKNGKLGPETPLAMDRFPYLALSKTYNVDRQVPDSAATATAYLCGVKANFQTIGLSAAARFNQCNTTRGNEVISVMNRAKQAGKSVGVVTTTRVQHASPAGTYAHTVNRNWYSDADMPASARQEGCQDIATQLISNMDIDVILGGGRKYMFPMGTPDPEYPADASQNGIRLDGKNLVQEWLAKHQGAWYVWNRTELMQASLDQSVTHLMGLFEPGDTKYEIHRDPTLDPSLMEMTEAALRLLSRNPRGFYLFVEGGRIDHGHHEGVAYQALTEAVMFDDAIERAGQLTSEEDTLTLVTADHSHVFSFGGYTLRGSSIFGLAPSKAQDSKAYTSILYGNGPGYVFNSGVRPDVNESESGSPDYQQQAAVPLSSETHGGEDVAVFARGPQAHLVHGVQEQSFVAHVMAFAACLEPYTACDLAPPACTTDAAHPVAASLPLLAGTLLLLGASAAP
mIAP act: mouse IAP activation; muIAP, CDP-Star luminescence, 30 min; active compounds read high; 1 = vehicle-only enzyme signal, 0 = enzyme-free wells; activation factor at 10 µM; 330,000 compounds, 0.24% hits; AID 2805;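 active = activation factor of at least 2 at 20 µM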
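System: Mouse IAP enzyme | Also added: CDP-Star substrate | Dosing: Compounds dispensed in DMSO | Schedule: 30 min enzyme-substrate-compound incubation at room temperature | Technique: Chemiluminescence readout | Control set: DMSO-only wells and no-enzyme negative control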
hIAP activ: increases human intestinal alkaline phosphatase activity | purified human IAP, CDP-Star luminescence, 30 min; active compounds read high; 1 = vehicle-only enzyme, 0 = enzyme-free background | 330,000 compounds, 0.16% hits | activation factor at 10 µM;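 active = activation factor of the enzyme at least 2-fold when tested at 20 µM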
A number is an active result; - = inactive; . = no result shown. Only some compounds are listed: those with a hit (about 0.79% of all), similar ones and a draw of the others.

SMILES	mIAP inh	bIAP act	bIAP inhibitor	hIAP inh	mIAP act	hIAP activ
CC(C)(C)OC(=O)[C@H](Cc1ccccc1)NC(=O)c1nc[nH]c1C(=O)N1CCN(C(=O)OC(C)(C)C)CC1	41.4	.	.	-	-	-
Cc1oc(S(=O)(=O)N2CCCCC2)cc1NC(=O)Nc1ccc(F)cc1	-	.	.	-	2.1	-
CC(C)NC(=O)N(C)C[C@H]1Oc2ccc(NC(=O)Nc3ccc(C(F)(F)F)cc3)cc2C(=O)N([C@H](C)CO)C[C@@H]1C	-	.	.	-	2.39	-
O=C(CCC1CCCN(C(=O)c2ccc3cc[nH]c3c2)C1)NCc1ccc(F)c(F)c1 (configuration not stated)	-	-	-	-	-	-
CCN(CC(=O)NCc1ccc(F)cc1)Cc1nc2ccccc2c(=O)[nH]1	-	2	-	-	-	-
Cc1ccc(-n2ncc3c(=O)n(CC(N)=O)cnc32)cc1C	-	.	.	-	-	-
O=C(N[C@@H](Cc1ccccc1)C(=O)OCc1ccccc1)c1nc[nH]c1C(=O)N1CCNCC1	-	.	.	-	-	-
COc1cc(/C=C/C(=O)OCC(=O)c2c(N)n(C)c(=O)n(C)c2=O)ccc1OCC#N	-	-	-	-	-	-
Cc1ccn(CCC(=O)NC2CC(C)(C)Cc3c2cnn3-c2ccccc2C)n1 (configuration not stated)	-	.	.	-	-	-
COc1ccccc1NC(=S)NC(=O)/C=C/c1ccco1	42	-	-	-	-	-
CCOc1ccccc1NC(=S)N1C2CCC1CC(NC(=O)NC13CC4CC(CC(C4)C1)C3)C2 (configuration not stated)	-	-	-	-	2.1	-
CC[C@]12c3[nH]c4ccc(Cl)cc4c3CCN1C(=O)[C@@H](CC(=O)NC/C=C(\C)CCC=C(C)C)C[C@@H]2C(=O)N1CCN(C(=O)C2CC2)CC1	-	.	.	.	-	.
COc1ccc(C(C(=O)NC2CCCC2)N(Cc2ccc(C)cc2)C(=O)c2ccn[nH]2)cc1OC (configuration not stated)	-	2.7	-	-	-	-
Cc1cc([N+](=O)[O-])cc(/C=N\NC(=O)C2COc3ccccc3O2)c1O (configuration not stated)	42	.	.	-	-	-
C#CCOCCOCCOCCNc1nc(N2CCN(C(=O)C(Cc3cc4ccccc4[nH]3)n3cc(C(N)C(C)CC)nn3)CC2)nc(N2CCN(C(=O)C(Cc3cc4ccccc4[nH]3)n3cc(C(N)C(C)CC)nn3)CC2)n1 (configuration not stated)	-	3.9	-	-	-	-
CCN(CC)c1ccc2cc(-c3nc4ccccc4n3C)c(=O)oc2c1	.	2.6	-	.	.	.
Cc1cccc(NC(=O)Nc2ccc3c(c2)CCC3)c1	-	.	.	-	2.88	-
O=C(NCc1ccccn1)c1cc(Cl)ccc1OCc1ccccc1	-	.	.	-	-	-
COc1ccc(C(C(=O)NC2CCCC2)N(Cc2ccc(F)cc2)C(=O)c2ccn[nH]2)cc1OC (configuration not stated)	-	2.1	-	-	-	-
NC(=S)NN=Cc1ccc(-c2ccc(S(=O)(=O)Nc3ncccn3)cc2)o1	42	.	.	-	-	-
COC(=O)C1CN(C(=O)C(C)Oc2ccccc2Cl)c2ccccc2O1 (configuration not stated)	-	.	.	-	-	-
CCCCc1ccc(NC(=S)NCc2ccc(OC)cc2)cc1	-	-	-	-	2.5	-
Cc1ccc2nc(N3C(=O)C(O)=C(C(=O)c4ccc(C)o4)C3c3ccco3)sc2c1 (configuration not stated)	50	.	.	-	-	-
COc1ccc(NC(=O)Nc2ccc3c(c2)C(=O)N([C@H](C)CO)C[C@H](C)[C@@H](CN(C)S(=O)(=O)c2ccc(OC)cc2)O3)cc1	-	.	.	-	2.6	-
COc1cc(CNCc2ccccn2)ccc1OCc1ccc(Cl)c(Cl)c1	-	2.4	-	-	-	-
SMILES	mIAP inh	bIAP act	bIAP inhibitor	hIAP inh	mIAP act	hIAP activ
Cc1ccc(-c2cc(C(=O)Nc3cc(C)ccc3C)[nH]n2)c(O)c1	-	-	-	-	-	-
COC(=O)c1[nH]c2ccccc2c1NC(=O)CN1CCCCCC1	-	-	-	-	-	-
CCOc1ccccc1NC(=O)c1cccc(NC(=O)CC(c2ccccc2)c2ccccc2)c1	-	-	-	-	2	-
COc1cc(/C=C2\COC/C(=C\c3ccc(O)c(OC)c3)C2=O)ccc1O	42	.	.	-	-	-
Cc1ccc(C(C)NC(=S)NCc2ccc(F)cc2)c(C)c1 (configuration not stated)	-	.	.	-	2.1	-
COC(=O)CSc1nnc(Cc2ccccc2)n1-c1ccc(C)cc1	-	-	-	-	-	-
NC(=O)CC[C@H](NC(=O)c1ccc(F)cc1)C(=O)N1CCN(Cc2ccc3c(c2)OCO3)CC1	-	.	.	-	-	-
O=C(Nc1cccc(S(=O)(=O)N2CCCC2)c1)c1ccc(Cl)nc1	-	.	.	-	-	-
Cn1nc(OC(=O)Nc2ccccc2)cc1C(F)(F)F	-	-	-	-	-	-
Cc1ccc(CC(=O)NNC(=O)c2cccs2)cc1C	-	.	.	-	-	-
COc1cc(NC(=O)COc2cccc3c2OC(C)(C)C3)cc(OC)c1OC	-	.	.	-	-	-
COCCNC(=O)Cn1cc(/C=N/NC(=O)c2ccc(Oc3ccc(O)cc3)cc2)c2ccccc21	-	-	-	-	-	-
O=C(Nc1ccc2ccccc2c1)c1cn(-c2ccccc2)nc1-c1cccs1	-	-	-	-	2.14	-
CCOC(=O)N1CCC(NC(=O)c2ccc3c(c2)N(Cc2ccccc2)CCS3)CC1	-	2.5	-	-	-	-
C[C@H](CO)N1C[C@H](C)[C@@H](CN(C)C(=O)Nc2ccc3c(c2)OCO3)Oc2ccc(NC(=O)Nc3ccc4c(c3)OCO4)cc2C1=O	-	.	.	-	2.4	-
COc1ccc(NC(=O)CN(C)C(=O)c2c(-c3c(F)cccc3Cl)noc2C)cc1	-	.	.	-	-	-
CC(NC(=S)Nc1ccc(OC(F)F)c(Cl)c1)C(C)(C)C (configuration not stated)	-	-	-	-	3.5	-
Fc1ccc(NC(=S)NC2CC3CCCC(C2)N3Cc2cccs2)cc1 (configuration not stated)	-	-	-	-	2.8	-
Cc1cc(Cl)ccc1NC(=O)C(=O)N/N=C/c1ccc2c(c1)OCO2	-	.	.	-	-	-
Cc1ccc(C(=O)N/C(=C/c2ccc(Cl)cc2)C(=O)Nc2cccc(C(=O)O)c2)cc1	-	2.2	-	-	-	-
Cc1cccc(C2=NN(c3ccccc3)[C@H](CO)[C@H]2c2ccc(Cl)cc2)c1	-	.	.	.	2.01	.
Cc1ccc(O)c(/C=N/NC(=O)C2=NNC(c3ccccc3)(c3ccccc3)C2)c1	.	-	-	.	.	.
OC(c1ccccc1)c1nc2ccccc2[nH]1 (configuration not stated)	-	.	.	-	-	-
CC(=O)Nc1ccc(C2=NN(c3ccccc3)C(c3cccs3)C2)cc1 (configuration not stated)	-	-	-	-	2.3	-
O=C(Nc1cccc(Cl)c1)NC1CCCCC1	-	-	-	-	-	-
CCOC(=O)c1ccc(NC(=S)N(CCCN2CCN(CC)CC2)Cc2cccs2)cc1	-	-	-	-	-	-
